From PubChem
Env fusion inh – inhibitors of HIV-1 Env-driven cell-cell fusion, primary screen, HeLa-JRFL effector, CEM21 target cells, luciferase; 360,000 tested, 1.1% active; inhibition, % at 12.3 µM;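 active = mean replicate inhibition score of at least 50 and every replicate individually at or above 50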;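 also: 0% = plate neutral controls and 100% = maraviroc near 300 nM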
Cneo AK release – Cryptococcus neoformans cell lysis inducers, primary screen, AK release luminescence, single concentration. C. neoformans lysis, adenylate kinase release luminescence, 4 h; normalised: neutral wells 0, clomiphene wells 100. lysis activity, % at 15 µM. 360,000 tested, 0.2% active. AID 651654, 2012;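 active = mean lysis activity across replicates of at least 80%, whatever share of replicates individually reach that level; inactive = mean lysis activity below 80%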
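Material – log-phase Cryptococcus neoformans yeast cells · Input – 5 × 10^6 yeast cells/mL · Medium – fresh YPD growth medium · Doses – single compound concentration per well · Timing – static 4 h at 37 °C with compound, 1 h detection · Detection – adenylate kinase release luminescence · Read-out – signal increase indicating cell lysis · Control set – Clomiphene as positive lysis control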
miR-122 sensor – miR-122 Renilla sensor signal increase in Huh7, primary screen, miR-122 inhibitor project, cell-based, single point, plate reader. AID 602342, 2012. 340,000 tested, 0.3% active. activation (reporter increase), % at 12.5 µM. Huh7 miR-122 Renilla luciferase sensor, 48 h; neutral wells = 0, positive control = 100;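 active = mean replicate activation score at least 90 and every replicate individually at or above 90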;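 also: higher luciferase means less miR-122 activity so hits act as miR-122 inhibitors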
dFosB act – activators of delta FosB homodimer, primary screen, biochemical, fluorescence polarization, TAMRA-CDK5 oligo, single point | Protein FosB (Mus musculus), P13346 | purified delta FosB; percent of positive-control signal above neutral wells | activation, % at 25 µM | 340,000 tested, 0.99% active | AID 493131, 2011;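 active = mean activation above about 17%, with every replicate also reaching it, limit read from the data, passing the limit was not always enough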
Target sequence (P13346 whole entry, looked up): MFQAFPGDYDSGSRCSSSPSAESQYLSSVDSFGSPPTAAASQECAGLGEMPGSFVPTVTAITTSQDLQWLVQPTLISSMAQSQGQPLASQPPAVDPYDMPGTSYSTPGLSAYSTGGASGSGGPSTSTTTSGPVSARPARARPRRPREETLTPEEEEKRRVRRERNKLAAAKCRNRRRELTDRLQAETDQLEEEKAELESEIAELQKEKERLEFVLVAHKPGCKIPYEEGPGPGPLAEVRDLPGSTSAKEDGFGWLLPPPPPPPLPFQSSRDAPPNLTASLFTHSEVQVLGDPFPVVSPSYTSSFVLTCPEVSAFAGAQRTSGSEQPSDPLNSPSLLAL
INS-1E GSIS act – GLuc luminescence reporter in INS-1E cells, primary screen for activators of glucose-dependent secretion of insulin; INS-1E GLuc reporter insulin secretion, 2-3 h; 370,000 tested, 0.61% active; activation, % at 16.6 µM; AID 743287, 2014;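 active = lowest replicate activation of at least 40%, so every replicate reaches that level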;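 also: 0% = median of neutral control wells and 100% = median of IBMX positive control wells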
Rtt109 HAT inh – inhibitors of C. albicans Rtt109/Vps75 HAT, primary screen, biochemical, ThioGlo CoA-SH fluorescence, plate reader | inhibition, % at 34.9 µM | Histone acetyltransferase RTT109 (Candida albicans (strain SC5314 / ATCC MYA-2876)), … | AID 540336, 2011 | purified Rtt109/Vps75, 4 h | 330,000 tested, 0.16% active;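 active = inhibition of at least 50% in every replicate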
The depositor's hits bear a star; ? = inconclusive; . = not tested or not shown; ! = a repeat was not active; [ ] = another dose, or the depositor's remark. Sampled rows, rich in hits. Any-hit rate of the full collection: about 2.4%.

SMILES	Env fusion inh	Cneo AK release	miR-122 sensor	dFosB act	INS-1E GSIS act	Rtt109 HAT inh
Cc1cc(S(=O)(=O)NCC2CC2)c(Cl)cc1Cl	14	1	105*	2	11	10
COc1ccc(CNC(=O)c2ccc(N3CCOCC3)c([N+](=O)[O-])c2)cc1	-4	.	.	-11	1	0
CN1CCN(CCCNC(=O)c2ccc(/C=C3\Sc4ccccc4N(Cc4ccc(F)cc4)C3=O)cc2)CC1	8	15	-10	-6	76*	34
CC(C)CNC1CS(=O)(=O)CC1O (stereo not given)	7	-3	-4	-1	14	-9
COc1ccc(-c2cc(C(F)(F)F)nc(SCC(=O)Nc3sc4c(c3C#N)CCC4)n2)cc1	.	.	-6	-2	4	1
C/C(=N/NS(=O)(=O)c1ccc(F)cc1)c1ccc(NC(=O)c2ccc(C)o2)cc1	.	0	132*	-9	1	5
C[C@H](CO)N1C[C@H](C)[C@H](CN(C)C(=O)Nc2ccc(C(F)(F)F)cc2)OCCCC[C@H](C)Oc2ccc(NS(=O)(=O)c3ccc(F)cc3)cc2C1=O	59*[16.7 µM]	-1	5[16.7 µM]	.	20	.
Cc1ccc(-c2cc(C(=O)N/N=C/c3ccccc3O)n[nH]2)o1	-12	-1	-11	51*	-12	12
O=C(NCc1ccco1)c1ccc(Cn2c(=O)c3ccccc3n(Cc3cccc(Cl)c3)c2=O)cc1	89*	-2	.	1	.	-1
O=C(c1cccc(F)c1)N1C[C@H]2[C@@H](c3ccccc31)[C@@H](CO)N2C(=O)c1cccc(F)c1	.	0	70[16.7 µM]	.	-1	.
C[C@@H](NC(=O)C[C@H]1C[C@@H]2c3cc(NS(=O)(=O)c4ccc(F)cc4)ccc3O[C@@H]2[C@H](CO)O1)c1ccccc1	86*[16.7 µM]	-3	-4[16.7 µM]	.	-12	.
COc1cccc(C#Cc2cnc3c(c2)C(=O)N([C@@H](C)CO)C[C@@H](C)[C@H](CN(C)C(=O)C2CC2)O3)c1	1[16.7 µM]	39	-7[16.7 µM]	.	-8	.
COc1ccc(S(=O)(=O)Nc2ccc3c(c2)C(=O)N([C@H](C)CO)C[C@@H](C)[C@H](CN(C)Cc2ccc(Cl)c(Cl)c2)OCCCC[C@H](C)O3)cc1	?	30	-9[16.7 µM]	.	-22	.
COc1ccc(NC(C)=O)cc1S(=O)(=O)Nc1ccc(S(=O)(=O)N2CCCCC2)cc1	-3	0	126*	-3	7	6
COc1ccccc1-c1cnc2c(c1)C(=O)N([C@@H](C)CO)C[C@@H](C)[C@H](CN(C)C(C)=O)O2	-9[16.7 µM]	-6	-3[16.7 µM]	.	6	.
CCc1cccc(NC(=O)C2CCCN(c3ncnc4c3nc3n4CCCCC3)C2)c1 (stereo not given)	13	-17	5	6	-26	87*
CO[C@H]1CN(C)C(=O)c2ccc(NC(C)=O)cc2OC[C@H](C)N(CC2CC2)C[C@H]1C	-4[16.7 µM]	-3	-13[16.7 µM]	.	15	.
COc1ccc(COCC23N=C4SCCCN4[C@H](c4ccccc4O2)[C@H]3COC(=O)c2ccccc2)cc1	14[16.7 µM]	6	.	.	.	.
CCOc1ccc(CC(=N)C2=C(O)CC(C)(C)CC2=O)cc1OCC	-17	-2	133*	-3	-5	-4
Cc1ccc(S(=O)(=O)Nc2nc(C)cc(NCCN)n2)cc1	.	2	2	-2	8	.
Cc1noc(C)c1NC(=O)N(C)C[C@@H]1OCCCC[C@@H](C)Oc2ccc(NS(=O)(=O)c3cccs3)cc2C(=O)N([C@H](C)CO)C[C@H]1C	15[16.7 µM]	-3	-2[16.7 µM]	.	7	.
CCCNC(=O)N[C@H]1C=C[C@H](CC(=O)NCCc2ccccc2)O[C@@H]1CO	7[16.7 µM]	-12	.	.	8	.
CO[C@H]1CN(C)C(=O)c2ccc(NC(C)=O)cc2OC[C@H](C)N(C(=O)CN2CCOCC2)C[C@@H]1C	.	10	1[16.7 µM]	.	-7	.
CCN(CC)c1ccc(NC(=O)c2cnccn2)cc1S(=O)(=O)Nc1ccc(OC)cc1	16	-7	123*	5	-23	3
CC(C)NC(=O)N(C)C[C@@H]1Oc2ccc(NC(=O)Cc3cn(C)c4ccccc34)cc2C(=O)N([C@H](C)CO)C[C@H]1C	.	60	14[16.7 µM]	.	9	.
SMILES	Env fusion inh	Cneo AK release	miR-122 sensor	dFosB act	INS-1E GSIS act	Rtt109 HAT inh
CO[C@@H]1CN(C)C(=O)c2cc(NS(=O)(=O)C3CCCCC3)ccc2OC[C@H](C)NC[C@@H]1C	-19[16.7 µM]	86*	.	.	.	.
O=C(C[C@@H]1C[C@H]2c3cc(NC(=O)NC4CCCCC4)ccc3O[C@H]2[C@@H](CO)O1)NCc1ccncc1	61*[16.7 µM]	-1	0[16.7 µM]	.	2	.
CS(=O)(=O)c1ccc(C(=O)OCC(=O)NC(=O)C2CCCCC2)cc1[N+](=O)[O-]	-43	.	.	-4	3	-13
COC(=O)[C@H](Cc1ccccc1)N(C)S(=O)(=O)c1cccc(S(=O)(=O)N(C)[C@@H](Cc2ccccc2)C(=O)OC)c1	9	-9	-4	-3	-3	1
CCOc1cc(C2C(C#N)=C(N)SC(N)=C2C#N)ccc1OCCN1CCOCC1	34	1	.	1	82*	.
C[C@H]1CN([C@@H](C)CO)C(=O)Cc2cc(NC(=O)Nc3ccc4c(c3)OCO4)ccc2O[C@@H]1CN(C)CC1CC1	14[16.7 µM]	7	-6[16.7 µM]	.	-8	.
O=C1N[C@H](c2ccccc2)COCc2cn(nn2)CC[C@H](Cc2ccc(C(F)(F)F)cc2)C(=O)N[C@H](c2ccccc2)COCc2cn(nn2)CC[C@@H]1Cc1ccc(C(F)(F)F)cc1	.	.	.	.	2	.
CC(=O)Nc1ccc(N(CC(O)Cn2c3ccccc3c3ccccc32)S(=O)(=O)c2ccc(C)cc2)cc1 (stereo not given)	105*	0	-4	1	-17	12
CC(C)C(Cl)=NOC(=O)Nc1ccc(S(N)(=O)=O)cc1	11	.	-3	0	126*	-2
CCCN1C[C@H](C)[C@H](OC)CN(C)C(=O)c2ccc(NC(=O)c3cccc(OC)c3)cc2OC[C@@H]1C	-11[16.7 µM]	0	-10[16.7 µM]	.	13	.
CCCCN1C(=O)C(O)(c2ccccc2)c2cc(Br)ccc21 (stereo not given)	85*	4	7	-2	-34	-1
